Data taken from ChEMBL document CHEMBL2429859, “Inhibiting aberrant signal transducer and activator of transcription protein activation with tetrapodal, small molecule Src homology 2 domain binders: promising agents against multiple myeloma” (J Med Chem, 2013).
Calls of active or inactive are those of the source. The rule behind the calls is not given here.

Tests used:
[1] = biological target: T1, Signal transducer and activator of transcription 1-alpha/beta (Homo sapiens, UniProt P42224); assay: Binding affinity to Stat1 (unknown origin) using 5-FAM-GpYLPQTV-NH2 as probe assessed as phosphopetide complex formation after 30 mins by fluorescence polarization assay
T1 sequence (P42224 whole entry): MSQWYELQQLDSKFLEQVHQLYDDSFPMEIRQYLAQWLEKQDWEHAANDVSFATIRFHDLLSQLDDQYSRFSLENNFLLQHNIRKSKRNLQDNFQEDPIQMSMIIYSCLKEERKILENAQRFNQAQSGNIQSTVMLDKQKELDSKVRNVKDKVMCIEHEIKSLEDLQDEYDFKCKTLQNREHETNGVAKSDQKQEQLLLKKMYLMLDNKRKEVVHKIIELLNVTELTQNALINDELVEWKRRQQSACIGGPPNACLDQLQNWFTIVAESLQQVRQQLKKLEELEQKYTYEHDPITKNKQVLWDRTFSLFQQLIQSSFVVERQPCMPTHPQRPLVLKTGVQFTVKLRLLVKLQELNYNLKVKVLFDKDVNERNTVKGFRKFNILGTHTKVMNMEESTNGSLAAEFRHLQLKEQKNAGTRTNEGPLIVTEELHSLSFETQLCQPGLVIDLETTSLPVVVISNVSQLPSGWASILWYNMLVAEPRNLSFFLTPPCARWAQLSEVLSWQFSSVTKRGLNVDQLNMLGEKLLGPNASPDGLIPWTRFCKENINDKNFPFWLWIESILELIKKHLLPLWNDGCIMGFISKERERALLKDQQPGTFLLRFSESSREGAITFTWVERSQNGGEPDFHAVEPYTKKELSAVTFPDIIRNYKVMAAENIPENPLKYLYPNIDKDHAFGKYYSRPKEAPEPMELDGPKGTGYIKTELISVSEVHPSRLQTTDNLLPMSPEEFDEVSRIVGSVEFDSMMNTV
Procedure, shortened: (§1)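 Fluorescence polarization. Recombinant STAT protein was incubated with the 5-FAM-GpYLPQTV-NH2 peptide probe and inhibitor for 30 min. Polarized fluorescence was plotted against inhibitor concentration, and IC50 was obtained by fitting a dose-response curve.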

[2] = biological target: T2, Signal transducer and activator of transcription 1-alpha/beta (Homo sapiens) (UniProt P42224); assay: Inhibition of IFNgamma-induced Stat1 phosphorylation in serum-starved human U937 cells at 10 to 20 uM incubated for 4 hrs prior to IFNgamma induction measured after 15 mins by phopsho-flow cytometric analysis; assay type: cell-based; conditions: U-937
T2 sequence (whole entry): T1 sequence (P42224 whole entry)
Procedure, shortened: (§2)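 Serum-starved U937 cells were pretreated with compound for 4 h, then stimulated 15 min with IL-6 (Stat3), GM-CSF (Stat5) or IFN (Stat1). Phosphorylation of each STAT was quantified by phospho-flow cytometry.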

[3] = biological target: T3, Signal transducer and activator of transcription 3 (Homo sapiens, UniProt P40763); assay: Inhibition of IL-6-induced Stat3 phosphorylation in serum-starved human U937 cells at 10 to 20 uM incubated for 4 hrs prior to IL-6 induction measured after 15 mins by phopsho-flow cytometric analysis; assay type: cell-based; conditions: U-937; procedure, shortened: as §2
RPMI-8226 [4] = assay: Induction of apoptosis in human RPMI8226 cells assessed as transformation of early apoptotic cells to late apoptotic cells measured at 48 hrs by annexin V/propidium iodide staining-based flow cytometric analysis; assay type: functional, cell-based
Procedure, shortened: (§3)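 Apoptosis was measured by flow cytometry of Annexin V and propidium iodide staining. Viable, early apoptotic and late apoptotic cells were scored by quadrant, with time points at 24 and 48 h.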

RPMI-8226 [5] = assay: Induction of apoptosis in human RPMI8226 cells assessed as transformation of viable cells to early apoptotic cells measured at 24 hrs by annexin V/propidium iodide staining-based flow cytometric analysis; assay type: functional, cell-based; procedure, shortened: as §3
[6] = biological target: T3, Signal transducer and activator of transcription 3; assay: Inhibition of Stat3 in human JJN-3 cells assessed as downregulation of c-Myc protein expression after 6 hrs by Western blot analysis; assay type: cell-based
Procedure, shortened: (§4)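 Treated cells were washed in cold PBS and lysed 30 min on ice in Tris-HCl pH 7.4/NaCl/EDTA/1% NP-40 with PMSF, vanadate and protease inhibitors. Lysates were Bradford-normalized, and 10-30 µg protein was run on 7-10% SDS-PAGE and transferred to PVDF. Blots were blocked in 5% BSA/TBST, probed overnight at 4 °C, then with HRP secondary, and detected by ECL.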

[7] = biological target: T3, Signal transducer and activator of transcription 3; assay: Inhibition of Stat3-mediated luciferase expression in human XG6 cells after 6 hrs; assay type: cell-based
Procedure, shortened: (§5)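 Myeloma cells stably carried a Stat3-driven firefly luciferase reporter (puromycin-selected) and a CMV-driven Renilla luciferase internal control (hygromycin-selected), each selected for 2 weeks. After drug treatment, dual luciferase activity was read as relative luciferase units, firefly/Renilla.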

[8] = biological target: T3, Signal transducer and activator of transcription 3; assay: Inhibition of Stat3-mediated luciferase expression in human 8226 cells after 6 hrs; assay type: cell-based; procedure, shortened: as §5
[9] = biological target: T3, Signal transducer and activator of transcription 3; assay: Inhibition of Stat3 phosphorylation in human JJN-3 cells after 6 hrs by Western blot analysis; assay type: cell-based; procedure, shortened: as §4
SK-MM-2 = assay: Cytotoxicity against human SKMM-2 cells assessed as inhibition of cell viability after 72 hrs by MTT assay; assay type: functional, cell-based
Procedure, shortened: (§6)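 Myeloma lines were seeded at 1-3 x 10^4 cells per well onto compound or vehicle, in triplicate, and cultured 72 h at 37 °C in 5% CO2. Viability was measured colorimetrically by MTT assay relative to DMSO control. EC50 was fitted to a standard dose-response curve where applicable.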

XG7 = assay: Cytotoxicity against human XG7 cells assessed as inhibition of cell viability after 72 hrs by MTT assay; assay type: functional, cell-based; procedure, shortened: as §6
XG6 = assay: Cytotoxicity against human XG6 cells assessed as inhibition of cell viability after 72 hrs by MTT assay; assay type: functional, cell-based; procedure, shortened: as §6
UTMC2 = assay: Cytotoxicity against human UTMC2 cells assessed as inhibition of cell viability after 72 hrs by MTT assay; assay type: functional, cell-based; procedure, shortened: as §6
RPMI-8226 [10] = assay: Cytotoxicity against human RPMI8226 cells assessed as inhibition of cell viability after 72 hrs by MTT assay; assay type: functional, cell-based; procedure, shortened: as §6
NCI-H929 = assay: Cytotoxicity against human NCI-H929 cells assessed as inhibition of cell viability after 72 hrs by MTT assay; assay type: functional, cell-based; procedure, shortened: as §6
OCI-AML2 = assay: Cytotoxicity against human OCI-AML2 cells assessed as cell viability after 72 hrs by MTS assay; assay type: functional, cell-based; conditions: OCI-AML2, 72 h
Procedure, shortened: (§7)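 Cells were seeded at 1-3 x 10^4 per well into wells already holding compound or vehicle, in triplicate. Incubation was 72 h at 37 °C in 5% CO2. Viability was read by MTS colorimetry relative to DMSO control, and EC50 was fitted to a standard dose-response curve where applicable.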

[11] = Cytotoxicity against human MDA468 cells assessed as cell viability after 72 hrs by MTS assay; assay type: functional, cell-based; conditions: MDA-MB-468, 72 h; procedure, shortened: as §7
DU-145 = assay: Cytotoxicity against human DU145 cells assessed as cell viability after 72 hrs by MTS assay; assay type: functional, cell-based; conditions: DU-145, 72 h; procedure, shortened: as §7
[12] = biological target: T3, Signal transducer and activator of transcription 3; assay: Competitive binding affinity to Stat3 SH2 domain (unknown origin) using 5-FAM-GpYLPQTV-NH2 as probe assessed as phosphopetide complex formation after 30 mins by fluorescence polarization assay; procedure, shortened: as §1

T3 sequence (P40763 whole entry): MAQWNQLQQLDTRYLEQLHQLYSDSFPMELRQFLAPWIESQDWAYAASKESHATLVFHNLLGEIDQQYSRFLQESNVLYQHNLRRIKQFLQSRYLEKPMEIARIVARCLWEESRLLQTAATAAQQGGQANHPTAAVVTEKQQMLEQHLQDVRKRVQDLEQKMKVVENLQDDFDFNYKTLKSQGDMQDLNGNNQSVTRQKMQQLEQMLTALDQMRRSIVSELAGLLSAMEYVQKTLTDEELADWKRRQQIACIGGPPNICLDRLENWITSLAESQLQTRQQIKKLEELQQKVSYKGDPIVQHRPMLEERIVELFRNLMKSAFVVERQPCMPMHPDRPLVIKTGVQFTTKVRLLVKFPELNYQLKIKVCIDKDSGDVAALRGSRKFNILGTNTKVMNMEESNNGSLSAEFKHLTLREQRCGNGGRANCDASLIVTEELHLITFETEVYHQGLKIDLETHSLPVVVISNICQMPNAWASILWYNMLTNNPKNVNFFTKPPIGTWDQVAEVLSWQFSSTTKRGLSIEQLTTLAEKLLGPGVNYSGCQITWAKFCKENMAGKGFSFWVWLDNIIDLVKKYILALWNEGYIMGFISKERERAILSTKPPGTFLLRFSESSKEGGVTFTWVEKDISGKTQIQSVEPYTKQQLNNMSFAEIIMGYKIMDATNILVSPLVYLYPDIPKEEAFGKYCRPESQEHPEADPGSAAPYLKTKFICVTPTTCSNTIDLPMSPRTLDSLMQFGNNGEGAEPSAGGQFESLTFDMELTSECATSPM

IC50 [1] [µM] | inhibition [2] | inhibition [3] | inhibition [6] | inhibition [7] | inhibition [8] | inhibition [9] | IC50 [12] [µM] | SMILES | Activity (RPMI-8226 [4]) | Activity (RPMI-8226 [5]) | inhibition (SK-MM-2) | inhibition (XG7) | inhibition (XG6) | inhibition (UTMC2) | inhibition (RPMI-8226 [10]) | inhibition (NCI-H929) | IC50 (OCI-AML2) [µM] | IC50 [11] [µM] | IC50 (DU-145) [µM]
5.8 | Active | Active | Dose-dependent effect | Dose-dependent effect | Dose-dependent effect | Dose-dependent effect | 2.8 | Cc1ccc(S(=O)(=O)N(CC(=O)N(Cc2ccc(C3CCCCC3)cc2)c2ccc(C(=O)O)c(O)c2)Cc2ccccc2C(F)(F)F)cc1 | Dose-dependent effect | Dose-dependent effect | Dose-dependent effect | Dose-dependent effect | Dose-dependent effect | Dose-dependent effect | Dose-dependent effect | Dose-dependent effect | 12 | 11 | 16
10.9 | Active | Active | Dose-dependent effect | Dose-dependent effect | Dose-dependent effect | Dose-dependent effect | 12.8 | O=C(O)c1ccc(N(Cc2ccc(C3CCCCC3)cc2)C(=O)CN(Cc2ccccc2C(F)(F)F)S(=O)(=O)c2c(F)c(F)c(F)c(F)c2F)cc1O | Dose-dependent effect | Dose-dependent effect | Dose-dependent effect | Dose-dependent effect | Dose-dependent effect | Dose-dependent effect | Dose-dependent effect | Dose-dependent effect | 4.6 | 8.1 | 14
